Compound activity as filed in PubChem.
Many of the other results were omitted from the sample, so hits are more common in it than they were.
bCat KO growth: primary screen for growth suppressors in beta-catenin knockout HCT116 cells (colon tumor, human); HCT116 beta-catenin knockout viability, CellTiter-Glo, 60 h; stronger effect = lower value; viability, % at 10 µM; actives 1.5% (n = 140,000);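 active = viability at or under a set limit, the compound median less 4 SD, cut at about 6% in these data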
Lung fibro prol: antiproliferative effect on LL 47 fibroblasts – human, LL 47 cells, CellTiter-Glo luminescence, primary screen | LL 47 human lung fibroblast viability, ATP luminescence; stronger effect = lower value | actives 1.1% (n = 85,000) | AID 719, 2007 | viability, % at 10 µM;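 active = viability at or below 50% in the single dose screen; inactive = viability above 50%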;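 also: compound exposure lasted 72 h before the ATP readout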
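Benchmarks: Cell-only wells, no compound | Test system: LL 47 human lung fibroblasts, passage 12 or lower | Input: 1,150 cells/well | Measured by: CellTiter-Glo luminescence measuring cellular ATP | Medium: IMEM, 15% FBS supplement | Schedule: Overnight attachment after seeding, then 72 h compound exposure at 37 °C | Doses: Compound addition at 0.1% DMSO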
PTEN del growth: growth suppression of PTEN-null HCT116, primary screen, cell-based, CellTiter-Glo; HCT116 PTEN-null viability, 60 h; stronger effect = lower value; actives 1.2% (n = 140,000); viability, % at 10 µM;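 active = viability at or below a set limit, 4 SD under the median of all tested compounds, cut at about 3.7% in these data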;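 also: PTEN knockout HCT116 line with beta catenin targeted HCT116 as companion control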
H69AR inhibit: proliferation blockers of H69AR lung cancer cells, primary screen, cell-based, human, 86K library; H69AR lung tumor viability, ATP luminescence, 72 h; stronger effect = lower value; viability, % at 10 µM; actives 6% (n = 85,000);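 active = viability at or below 40%; inactive = viability above 40%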;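 also: multidrug resistant small cell line overexpressing MRP-1 efflux transporter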
HUVEC inhibit: inhibitors of HUVEC proliferation, primary screen, cell-based, 384-well; CellTiter-Glo luminescence, 72 h; stronger effect = lower value; viability, % at 10 µM (by protocol); actives 1.1% (n = 86,000);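 active = viability at or below 30%; inactive = viability above 30%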
PTK2B oligo ant: antagonists of Pyk2 self-association, primary screen, Q293 cells, FERM NanoBiT luminescence, HTS | Protein-tyrosine kinase 2-beta (Homo sapiens), Q14289 | stronger effect = lower value | z-score (the deposit names both 25 µM and 10 µM) | actives 0.83% (n = 99,000);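 active = Z-score of -3 or lower, scaled per plate to the spread of control and sample wells; inactive = z-score above -3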;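 also: negative z-score means lost luminescence so less FERM oligomerization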
Target sequence (Q14289 whole entry, looked up): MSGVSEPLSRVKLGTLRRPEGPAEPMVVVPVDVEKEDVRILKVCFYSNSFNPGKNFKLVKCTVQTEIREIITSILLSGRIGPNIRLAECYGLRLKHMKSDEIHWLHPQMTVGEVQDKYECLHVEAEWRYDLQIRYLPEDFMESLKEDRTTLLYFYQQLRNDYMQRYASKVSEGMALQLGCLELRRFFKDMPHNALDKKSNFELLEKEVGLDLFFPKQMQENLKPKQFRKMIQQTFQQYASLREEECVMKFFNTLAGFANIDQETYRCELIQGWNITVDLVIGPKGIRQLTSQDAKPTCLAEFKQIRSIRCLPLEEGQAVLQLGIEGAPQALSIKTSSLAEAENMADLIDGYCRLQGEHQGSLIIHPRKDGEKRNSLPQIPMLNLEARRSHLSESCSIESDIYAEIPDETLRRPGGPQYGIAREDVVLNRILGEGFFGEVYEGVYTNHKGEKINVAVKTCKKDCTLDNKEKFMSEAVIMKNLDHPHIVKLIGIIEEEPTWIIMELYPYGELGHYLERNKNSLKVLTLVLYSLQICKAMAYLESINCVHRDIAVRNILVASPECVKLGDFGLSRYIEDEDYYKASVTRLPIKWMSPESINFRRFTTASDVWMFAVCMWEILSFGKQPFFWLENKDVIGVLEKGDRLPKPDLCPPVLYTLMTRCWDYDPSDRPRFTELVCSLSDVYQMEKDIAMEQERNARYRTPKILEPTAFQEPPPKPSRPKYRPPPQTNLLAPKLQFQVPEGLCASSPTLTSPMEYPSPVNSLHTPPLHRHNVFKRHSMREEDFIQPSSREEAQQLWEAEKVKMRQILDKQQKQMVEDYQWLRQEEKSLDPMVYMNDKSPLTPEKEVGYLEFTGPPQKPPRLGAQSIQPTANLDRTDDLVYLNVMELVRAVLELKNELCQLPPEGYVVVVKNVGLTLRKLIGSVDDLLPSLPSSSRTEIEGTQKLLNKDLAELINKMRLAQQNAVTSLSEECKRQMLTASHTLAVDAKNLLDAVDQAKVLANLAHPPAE
Numbers stand for hits; 0 = inactive; - = not tested or not shown.

SMILES	bCat KO growth	Lung fibro prol	PTEN del growth	H69AR inhibit	HUVEC inhibit	PTK2B oligo ant
COc1cc(/C=N/NC(=O)c2cccnc2)ccc1OC(=O)c1ccc2c(c1)OCO2	0	-	0	-	-	0
Cc1c(C(=O)Nc2ccc3c(c2)OCCO3)sc2nc(-c3ccccc3)cn12	0	0	0	37.8	0	-3.65
Oc1c(Cl)cc(Cl)cc1Sc1cc(Cl)cc(Cl)c1O	4.0	0	0	13.8	0	-
Cc1cc(C)cc(NS(=O)(=O)c2ccc(NC(=O)C3CCCCC3C(=O)O)cc2)c1 (stereo unspecified)	0	-	0	-	-	-
C[C@@H]1NC(=O)[C@H](CCCN=C(N)N)NC(=O)c2cc([N+](=O)[O-])cc(I)c2OCC[C@@H](C(=O)NC(CC(=O)O)C(N)=O)NC1=O (stereo partly specified)	0	-	0	-	-	-
C=CCn1c(-c2cccc(OC)c2)n[nH]c1=S	0	-	0	-	-	-
CCOc1cccc2cc(-c3nnc(NCc4ccco4)s3)c(=O)oc12	0	0	0	3.7	19.5	0
O=C(N/N=C/C1C(c2ccccc2)C1(Cl)Cl)c1cccc(Br)c1 (stereo unspecified)	0	-	0	-	-	0
O=C1CSC(c2ccccn2)N1Cc1cn2ccccc2n1 (stereo unspecified)	0	14	0	0	0	0
O=C(Nc1ccc(Br)cc1F)c1ccncc1	0	-	0	-	-	0
Cc1cc(C(=O)N/N=C/c2cc(Br)ccc2OC(=O)c2ccc(Br)cc2)n[nH]1	0	-	0	-	-	-
O=C(O)/C=C1\NC(=O)c2ccccc21	0	-	0	-	-	0
Cc1cc(C(=O)CSc2nnc(-c3cccnc3)n2-c2ccccc2F)c(C)n1C	0	0	0	34.4	0	0
COc1ccc(S(=O)(=O)N2CCOCC2)cc1NC(=O)COC(=O)C1COc2ccccc2O1 (stereo unspecified)	0	-	0	-	-	-
COc1ccnc(NCc2ccc(Cl)cc2)c1C#N	0	-	0	-	-	-3.56
CC1(C)Cc2c(C#N)c(OCC(=O)c3ccc(Cl)cc3)nc(-c3ccco3)c2CO1	0	41.5	0	0	0	0
CCOc1ccccc1C1CC(=O)Nc2cc3c(cc21)OCCO3 (stereo unspecified)	0	0	0	30.2	0	0
CC(=O)O[C@]1(C(C)=O)CC[C@H]2[C@@H]3C=C(Cl)C4=CC(=O)CC[C@]4(C)[C@H]3CC[C@@]21C	0	0	0	19	0	-
CCCCn1c2nc3ccccc3nc2c2c(=N)oc(C)nc21	-	0	-	0	0	0
Cc1cc(C)n(-c2nc(Nc3ccccc3C)nc(-n3nc(C)cc3C)n2)n1	0	23.4	0	0	0	-
Cc1nn(C)c(Oc2ccc(Cl)cc2)c1C(=O)Nc1ccc(F)cc1F	0	-	0	-	-	0
Cc1nc(NCc2ccco2)c2c(C)c(C)sc2n1	1.7	27	2.2	34	3.5	0
COc1cccc(Oc2cn[nH]c2-c2ccc(OC)cc2O)c1	0	0	0	8.1	0	0
CC1=C(C(=O)Nc2ccccc2)C(c2ccc(C)cc2)N=C(Nc2nc3ccccc3o2)N1 (stereo unspecified)	0	-	3.6	-	-	0
Nc1nc(-c2ccccc2)cc(N2CCCCC2)n1	0	0	0	23.3	0	0
SMILES	bCat KO growth	Lung fibro prol	PTEN del growth	H69AR inhibit	HUVEC inhibit	PTK2B oligo ant
O=C(/C=C/c1cccc([N+](=O)[O-])c1)NCC1CCCO1 (stereo unspecified)	0	-	0	-	-	0
Cn1c2ccccc2c(=O)c2c(=O)n(C3CCCCC3)c(-c3ccco3)nc21	4.1	-	3.4	-	-	-
COc1cc2cc(Oc3ccc4ccc(=O)oc4c3)c(=O)oc2cc1O	0	-	0	-	-	-
O=C1CN(C(=O)c2ccccc2)c2ccccc2N1	0	0	0	0	0	0
CN(C)CCNc1c2c(c(C#N)c3nc4ccccc4n13)CCCC2	0	0	0	0	0	0
Cc1ccc(OCc2ccc(C(=O)Nc3nc4ccccc4n3C)o2)c([N+](=O)[O-])c1	0	-	0	-	-	-
O=C(CN(Cc1cccs1)C(=O)CSc1nnc(COc2ccccc2)o1)NC1CCCCC1	0	0	0	40	0	0
O=C(CN1CCOCC1)Nc1ccc(OCc2ccccc2)cc1	0	0	0	6.9	0	0
O=c1c2ccccc2nnn1CSc1nc2cc(Cl)ccc2c(=O)n1Cc1ccco1	-	0	-	27.9	0	-
O=C(CCl)Nc1ccc(Oc2cnc3ccccc3n2)cc1	0	-	0	-	-	0
CS(=O)(=O)N1CCC(C(=O)Nc2ccc(Oc3ccccc3)cc2)CC1	0	0	0	32	0	0
Cc1ccc(-c2cc(NC(=O)CCl)n(-c3ccccc3)n2)cc1	2.6	3.3	2.0	0.9	9.6	0
